Hits are enriched below; roughly 0.74% of the tested compounds scored in any of these assays.
Diaph act CS: activates diaphorase or chemically reduces, flagging diaphorase assay artifacts; Diaphorase/resazurin coupled assay, resorufin fluorescence, 16 min; stronger effect = higher value; 1 = vehicle wells, 0 = NADH-free wells; activation factor at 20 µM; actives 0.005% (n = 190,000); AID 1229;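 active = diaphorase activity raised at least twofold by the compound at 20 µM; inactive = activation factor below 2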
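Material: purified diaphorase enzyme from Clostridium kluyveri; Also added: 0.114 mM NADH and 0.1 mM resazurin, final amounts; Doses: single compound dose of 20 µM, 1% DMSO final; Times: 16 min enzyme reaction, ambient temperature; Detection: resorufin fluorescence, excitation 544 nm, emission 590 nm; Measure: increased resorufin signal from activators or reducing compounds.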
G6PDH CS: counter-screen for G6PDH assay hits: L. mesenteroides G6PDH inhibition; inhibition, % at 5 µM; Purified L. mesenteroides G6PDH, diaphorase/resazurin coupled fluorescence, 45 min; actives 0.12% (n = 200,000); AID 1020; in the data active = inhibition above about 50%
Diaph inh CS: counter-screen for diaphorase-based assays: diaphorase inhibitors and chemical oxidizers | inhibition, % at 20 µM | AID 1217 | actives 0.69% (n = 190,000) | diaphorase resazurin-to-resorufin fluorescence, NADH, 16 min; bacterial (C. kluyveri) enzyme, not human;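 active = primary screen inhibition at 20 µM above a set limit, cut at about 50% in these data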;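 note: plate controls were DMSO with full reaction for no effect and wells lacking NADH for full effect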
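controls = No-NADH positive control and DMSO neutral control | system = Clostridium kluyveri diaphorase enzyme | timing = reaction incubation of 16 min at room temperature | signal = resorufin fluorescence 544/590 nm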
HKDC1 inh: HKDC1 (human) hexokinase inhibition; Q2TB90; actives 0.16% (n = 340,000); inhibition, % at 20 µM; recombinant HKDC1, G6PDH/diaphorase resazurin coupled fluorescence;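 active = inhibition above about 35% when tested at 20 µM, limit read from the data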;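 note: plate controls were DMSO wells with enzyme for no effect and DMSO wells lacking enzyme for full effect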
Target sequence (Q2TB90 whole entry, looked up): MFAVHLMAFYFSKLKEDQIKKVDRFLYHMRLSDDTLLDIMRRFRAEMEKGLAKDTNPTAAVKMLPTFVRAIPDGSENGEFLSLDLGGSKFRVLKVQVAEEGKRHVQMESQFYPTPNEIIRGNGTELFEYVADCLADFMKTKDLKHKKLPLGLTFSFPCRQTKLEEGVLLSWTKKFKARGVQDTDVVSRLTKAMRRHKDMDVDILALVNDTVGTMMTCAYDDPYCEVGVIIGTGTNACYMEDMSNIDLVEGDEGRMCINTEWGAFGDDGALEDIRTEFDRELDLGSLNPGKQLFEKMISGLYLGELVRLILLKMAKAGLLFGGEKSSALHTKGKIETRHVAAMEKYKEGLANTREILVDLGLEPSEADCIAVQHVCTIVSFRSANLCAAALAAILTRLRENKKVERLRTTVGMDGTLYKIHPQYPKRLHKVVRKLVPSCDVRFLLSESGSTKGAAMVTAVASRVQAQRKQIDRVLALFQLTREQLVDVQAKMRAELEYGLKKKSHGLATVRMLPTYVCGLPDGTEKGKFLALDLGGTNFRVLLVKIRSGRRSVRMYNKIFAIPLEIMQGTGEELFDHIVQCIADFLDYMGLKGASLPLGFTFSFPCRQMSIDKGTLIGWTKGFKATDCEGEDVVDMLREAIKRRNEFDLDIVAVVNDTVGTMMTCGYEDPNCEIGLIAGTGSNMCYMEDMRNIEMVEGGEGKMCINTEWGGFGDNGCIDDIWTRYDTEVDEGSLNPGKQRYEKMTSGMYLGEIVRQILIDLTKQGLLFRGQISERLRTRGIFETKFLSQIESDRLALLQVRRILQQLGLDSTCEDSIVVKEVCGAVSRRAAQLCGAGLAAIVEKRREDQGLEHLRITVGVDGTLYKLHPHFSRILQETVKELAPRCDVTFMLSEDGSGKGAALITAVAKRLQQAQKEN
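Material: recombinant HKDC1 hexokinase; Amount: HKDC1 at 5 µg/mL; Medium: Tris pH 8.0 buffer with MgCl2, Tween-20, BSA, BME; Schedule: 90 min reaction incubation at room temperature, dark; Technique: coupled resazurin fluorescence, excitation 525 nm, emission 613 nm.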
Arbovirus anti: blocks arbovirus infection. arbovirus infection cell-based antiviral screen. inhibition, % at 10 µM. actives 0.37% (n = 200,000). AID 1251; in the data active = inhibition above about 30%
HKDC1 act conf: HKDC1 (human) activation, single-dose confirmed; shares compounds with HKDC1 inh; recombinant HKDC1, G6PDH/diaphorase resazurin fluorescence; stronger effect = lower value; inhibition, % at 20 µM; actives 14% (n = 740); AID 504708;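 active = inhibition at or below a set negative limit, negative inhibition meaning the enzyme was activated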
Starred values were filed as active, the others as inactive; x = not tested or not shown.

SMILES	Diaph act CS	G6PDH CS	Diaph inh CS	HKDC1 inh	Arbovirus anti	HKDC1 act conf
CC(=NNC(=O)c1ccncc1)c1ccc(O)cc1O	x	x	x	-40	x	-4
CCC(CC)c1nn2c(N)c(/C=C3\C(C)=Nc4ccccc43)c(=O)nc2s1	x	x	x	2	x	x
COC(=O)c1ccc(NC(=O)CSc2n[nH]c(-c3ccncc3)n2)cc1	0.7	-18	32	36*	-6	43
CN(C(=O)c1cccc(NC(=O)Cc2ccc(NC(=O)C3CCN(C(=O)C4CC4)CC3)cc2)c1)C1CCCCC1	x	x	x	10	x	x
COc1ccc([C@@H]2C[C@H](c3ccccc3)Oc3cc(OC)c(OC)c(OC)c32)cc1	x	x	x	37*	x	-1
COc1ccc(CN2C=C3C(=O)C(C)(OC(=O)C4CCCC4)C(=O)C=C3C=C2c2ccsc2)cc1 (stereo not drawn)	x	x	x	35*	x	-19
CC1=C(C(=O)OC(C)C)C(C)NC(=O)N1 (stereo not drawn)	0.8	-1	20	-6	-2	x
O=[N+]([O-])c1ccc(N/N=C/c2ccc(O)c(O)c2O)c(S(=O)(=O)N2CCOCC2)c1	0.1	24	88*	38*	-9	9
S=C(NCCN1CCOCC1)N/N=C/c1cccs1	x	x	x	1	x	x
Cc1ccc(S(=O)(=O)N(C(=O)c2ccncc2)c2ccc(OC(=O)c3ccncc3)c3ccccc23)cc1	0.7	-15	33	32	-24	16
CC(Nc1ccc(Br)cc1)C(=O)Nc1cccc(S(=O)(=O)N2CCOCC2)c1 (stereo not drawn)	x	x	x	-1	x	x
Clc1cccc(Cl)c1C1Nc2cccc3cccc(c23)N1	x	x	x	15	x	x
Cc1nc([N+](=O)[O-])c(Br)n1CC(=O)c1ccc2ccccc2c1	0.6	1	36	46*	-31	40
Cc1nnc(SC(=O)N2c3ccccc3Sc3ccccc32)s1	0.6	-23	37	33	-43	-11
COc1ccc(C(C(=O)NC(C)(C)C)N(C(=O)CCC(=O)Nc2cc(C)on2)c2ccccc2F)cc1 (stereo not drawn)	x	x	x	-4	x	x
C=CCn1c(CNC(=O)c2cccs2)n[nH]c1=S	1.1	9	-11	-5	-8	x
CC1(C)Cc2ccccc2C2=NNC(=O)C2=N1	0.3	52*	69*	53*	-29	37
O=C1C=C(Nc2ccc(O)cc2)C(=O)c2ccccc21	x	x	x	18	x	x
COC(=O)c1cc(C)nc2c1C(=O)C(=O)C=C2N1CCOCC1	x	x	x	68*	x	66
Cc1c(C(=O)Oc2ccc(-c3cnc4ccccc4n3)cc2)cccc1[N+](=O)[O-]	0.8	-4	24	-89	-10	-27
COc1ccc2c(c1OC)C(=O)N(c1nc(SC)n[nH]1)C2=O	x	x	x	-7	x	x
Cc1cccc(N=C2NN=C(c3c(C)[nH]c4ccccc34)CS2)c1	0.8	11	20	-41	-34	-18
CCc1nc2ccc(C(=O)N3CCN(c4ccccc4)CC3)cc2nc1CC	x	x	x	-2	x	x
C[C@](N)(Cc1ccc(O)c(O)c1)C(=O)O	0.5	46	46	-2	6	x
Fc1ccc(N2C(=S)SC(=Nc3ccccc3)C2=Nc2ccccc2)cc1	x	x	x	-50	x	-32
SMILES	Diaph act CS	G6PDH CS	Diaph inh CS	HKDC1 inh	Arbovirus anti	HKDC1 act conf
CCCC(=O)N1CCN(Cc2ccc3c(c2)OCO3)CC1	0.9	9	6	-57	-9	-3
O=c1[nH]c(=O)c2nc3c4ccccc4c4ccccc4c3nc2[nH]1	0.6	12	38	37*	-8	-2
CC(=O)Oc1cccc2c1C(=O)c1c(OC(C)=O)cc(C(=O)O)cc1C2=O	0.8	20	19	21	3	x
O=C1C=C(N2CCCCC2)c2ccccc2C1=O	x	x	x	81*	x	86
COc1ccc(-c2nc3c(C(=O)NCCN(C)C)cccc3c3ccccc23)cc1	x	x	x	39*	x	37
O=C(O)CSc1cc(NS(=O)(=O)c2ccc(Cl)cc2)c2ccccc2c1O	x	x	x	65*	x	46
O=[N+]([O-])c1ccc(O)c2cccnc12	0.9	2	8	18	3	x
CCN(CC)c1ccc(C(=C2C=CC(=[N+](CC)CC)C=C2)c2ccc(N(CC)CC)cc2)cc1	x	x	x	54*	x	12
C=CCn1c(C)c(C(C)=O)c(N2CCN(c3ccccc3)CC2)nc1=S	0.8	2	15	-7	3	x
COc1ccc(C(=O)Nc2cccc(C(=O)Nc3cc(C)ccn3)c2)cc1	x	x	x	1	x	x
O=S(=O)(c1ccc2ccccc2c1)N1CCC(c2nc(-c3ccncc3)no2)CC1	0.4	-1	57*	-10	-24	x
O=S(=O)(O)c1ccc(O)c2cc(Nc3ccccc3)ccc12	x	x	x	65*	x	44
COc1ccc2[nH]c3c4c(ccc3c2c1)C(=O)C=CC4=O	x	x	x	51*	x	33
O=C1CSC(=S)N1N=Cc1ccccc1O	x	x	x	-42	x	-9
c1ccc2c(c1)ccc1[nH]c3c(c12)CCCC3	x	x	x	10	x	x
CCOc1ccccc1Nc1nnc(SCc2nnc(-c3cc(OC)c(OC)c(OC)c3)o2)s1	0.6	-20	42	48*	3	45
O=S(=O)(/N=C/c1c(O)ccc2ccccc12)c1ccccc1	x	x	x	44*	x	20
CCOC(=O)c1c(C)oc2c1c(C(c1ccncc1)N1CCOCC1)c(O)c1ccccc12 (stereo not drawn)	0.8	-31	21	13	-38	x
O=C(NNC(=O)c1cccnc1)NC1CCCCC1	0.9	3	8	-60	-3	-25
O=S(=O)(NCc1cccnc1)c1cccs1	0.8	6	18	-5	3	x
CCN(CC)S(=O)(=O)c1ccc(N/N=C/c2ccc(O)cc2)nc1	1	4	3	2	-20	x
COC(=O)CCC(=O)OC1(C)C(=O)C2=CN(Cc3ccc4c(c3)OCO4)C(c3ccc(OC)cc3)=CC2=C(Br)C1=O (stereo not drawn)	x	x	x	40*	x	-5
O=C(N/N=C/c1ccc(-c2ccc(S(=O)(=O)Nc3ncccn3)cc2)o1)c1cc2ccccc2cc1O	0.6	17	41	33	-15	-22
